In data set [1] the target is Tryptase (Homo sapiens, UniProt Q9BZJ3+Q15661+Q9NRR2). As to the kind of experiment: In vitro inhibition of human tryptase.
Data set [2] is filed under the species Homo sapiens. As to the kind of experiment: Selectivity for human tryptase compared to human thrombin.
The species entered for data set [3] is Homo sapiens. Description: Selectivity for human tryptase compared to human trypsin.
A short description of data set [4]: Aqueous Stability (half-life period) at pH 9 and 37 degrees. Type of data set: ADME. The settings on record: aqueous solution. The method, boiled down:
(§1)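 Compound half-life, reported in hours, was measured by incubation in aqueous buffer at 37 °C, run separately at pH 7 and pH 9.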

Data set [5] is filed under the species Homo sapiens. As to the kind of experiment: Selectivity for human tryptase compared to human urokinase plasminogen activator.
Data set [6] is filed under the species Homo sapiens. As to the kind of experiment: Selectivity for human tryptase compared to human tissue plasminogen activator tissue.
The species named for data set [7] is Homo sapiens. Description: Selectivity for human tryptase compared to human plasmin.
Data set [8] can be described thus: Aqueous Stability (half-life period) at pH 7 and 37 degrees. The settings on record: aqueous solution. Type of data set: ADME. The method, boiled down: as §1
Data set [9] deals with Cavia porcellus. As to the kind of experiment: Effect (increase in lung resistance (Rlung)) on pulmonary mechanics of ovalbumin-sensitized guinea pigs following allergen induced bronchoconstriction upon intratracheal dosage of 75 ug/kg 10 min prior to ovalbumin challenge. Type of data set: functional. The method, boiled down:
(§2)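 Guinea pigs were sensitized by ip ovalbumin with aluminum hydroxide on days 0 and 14, plus cyclophosphamide (30 mg/kg) on day 12, and used between days 35 and 65. Under Na-pentobarbital anesthesia they were mechanically ventilated, with intratracheal flow and pressure recorded in real time. Ten min before iv ovalbumin challenge, compound was given as an intratracheal aerosol spray. Rlung and Cdyn were recorded as % change (n=9).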

The species entered for data set [10] is Cavia porcellus. As to the kind of experiment: Effect (decrease in dynamic lung compliance) on pulmonary mechanics of ovalbumin-sensitized guinea pigs following allergen induced bronchoconstriction. Type of data set: functional. The method, boiled down: as §2
For data set [11], the species on record is Cavia porcellus. Description: Effect (increase in lung resistance (Rlung)) on pulmonary mechanics of ovalbumin-sensitized guinea pigs following allergen induced bronchoconstriction. Type of data set: functional. The method, boiled down:
as §2

For data set [12], the system named is Cavia porcellus. Description: Effect (decrease in dynamic lung compliance) on pulmonary mechanics of ovalbumin-sensitized guinea pigs following allergen induced bronchoconstriction upon intratracheal dosage of 75 ug/kg 10 min prior to ovalbumin challenge. Type of data set: functional. The method, boiled down: as §2
The species named for data set [13] is Cavia porcellus. As to the kind of experiment: Dose required for the inhibition of the cellular inflammatory response in ovalbumin-sensitized guinea pigs was evaluated by the reduction in cell count by 70-80%. Type of data set: functional. The method, boiled down: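 Ovalbumin-sensitized guinea pigs were given saline or compound as an intratracheal spray at two dose levels (75 or 225 per kg), and the tracheal incision was closed. Ovalbumin was injected into the jugular vein about 6 min after dosing, and the animals recovered from anesthesia. Bronchoalveolar lavage cell counts and protein were measured 24 h later. Controls were sham-operated animals without ovalbumin challenge.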

The species entered for data set [14] is Homo sapiens. As to the kind of experiment: Ratio of inhibitiroy activities against human tryptase and human plasminogen activator urokinase microPa.

By IC50 is commonly meant the concentration that gives 50% inhibition. High values mean a need for much substance, low ones inhibition by little substance. As usually defined, the half-life is how long it takes for the measured level to halve. The low end stands for rapid decline, the high end for slow decline.

Take `N=C(N)NCCC[C@H]1C(=O)N(S(=O)(=O)c2ccc(-c3ccccc3)cc2)[C@@H]1C(=O)O`: in [1], the IC50 came out at 1 nM. Besides, the Selectivity ratio in data set [2] worked out at 7; in data set [3], 1; in [5] it was 44; in data set [6] it was 4370; in data set [7] it was 47. Also, the half-life in [4] is under 6 min; in data set [8], 636 min.
In [1], `N=C(N)NCCC[C@H]1C(=O)N(C(=O)N2CCN(C(=O)OCCc3ccccc3)CC2)[C@@H]1C(=O)O` returned an IC50 of 0.7 nM. The Selectivity ratio in data set [2] came to 3320; in data set [3] it was 8; in data set [5], 926; in [6], 14200; in [7] it was 302. Besides, the half-life in data set [4] is 420 min; in [8], over 2880 min.
Compound `CCN(CC)C(=O)N1CCN(C(=O)N2C(=O)[C@H](CCCN=C(N)N)[C@H]2C(=O)O)CC1` registered an IC50 in data set [1] of 5 nM. In addition, the Selectivity ratio was over 6600 in data set [2]; 3 in data set [3]; 520 in data set [5]; over 6600 in [6]; 227 in data set [7]. Further, the half-life in [4] is 384 min; in [8] it was over 2880 min.
Regarding `CC(C)(C)OC(=O)N1CCN(C(=O)N2C(=O)[C@H](CCCN=C(N)N)[C@H]2C(=O)O)CC1`, in data set [1], the concentration for half-maximal inhibition (IC50) is listed as 4 nM. Further, the Selectivity ratio in [2] is over 8250; in [3], 8; in data set [5], 218; in data set [6], over 8250; in data set [7], 295. Moreover, the half-life is 372 min in data set [4] and over 2880 min in [8].
Take `N=C(N)NCCC[C@H]1C(=O)N(C(=O)Nc2ccccc2)[C@@H]1C(=O)O` (stereo in doubt) [listing 1 of 2 here]: the half-maximal inhibitory concentration (IC50) in [1] is on record as 5380 nM.
`CC(C)(C)OC(=O)N1CCN(C(=O)N2C(=O)[C@H](CCCN=C(N)N)[C@H]2C(N)=O)CC1` (single isomer, unassigned) came in with a concentration for half-maximal inhibition (IC50) in data set [1] of 0.4 nM. Also, the Selectivity ratio in [2] was 105; in data set [3], 6; in data set [5], 82; in data set [6] it was 8300; in [7], 227. Also, the half-life in data set [4] was 18 min; in data set [8] it was 2520 min.
`N=C(N)NCCC[C@H]1C(=O)N(C(=O)c2ccccc2)[C@@H]1C(=O)O` showed an IC50 in data set [1] of 9 nM. In addition, the Selectivity ratio in data set [2] was found to be 142; in data set [3], 1; in data set [5], 3; in data set [6] it was 128; in data set [7], 17.
As for `N=C(N)NCCC[C@H]1C(=O)N(C(=O)N2CCN(S(=O)(=O)c3ccccc3)CC2)[C@@H]1C(=O)O`, the IC50 in data set [1] was found to be 13 nM. Besides, the Selectivity ratio in data set [2] is 556; in [3], 14; in data set [5], 43; in data set [6] it was over 2500; in [7] it was 147. The half-life is 102 min in [4] and over 2880 min in data set [8].
`N=C(N)NCCC[C@H]1C(=O)N(C(=O)NCc2ccccc2)[C@@H]1C(=O)O` showed an IC50 in [1] of 71 nM. Moreover, the Selectivity ratio in data set [2] came out at 465; in data set [3], 2; in data set [5], 16; in data set [6], 465; in data set [7], 45. In addition, the half-life in [4] was 408 min; in data set [8] it was over 2880 min.
As for `N=C(N)NCCC[C@H]1C(=O)N(C(=O)c2ccc(-c3ccccc3)cc2)[C@@H]1C(=O)O`, the IC50 in [1] is reported as 1 nM. Besides, the Selectivity ratio in data set [2] amounted to 65; in data set [3], 2; in data set [5] it was 3270; in data set [6] it was 1610; in data set [7], 8. The half-life is under 6 min in data set [4] and 666 min in data set [8].
The compound `CNC(=O)[C@@H]1[C@@H](CCCN=C(N)N)C(=O)N1C(=O)N1CCN(C(=O)OC(C)(C)C)CC1` displayed a half-maximal inhibitory concentration (IC50) in [1] of 0.7 nM. For the same compound, the Selectivity ratio in data set [2] amounted to 177; in [3], 3; in [5], 75; in [6], 6800; in data set [7], 172. The half-life in [4] is 18 min; in [8] it was 1910 min.
In turn, `N=C(N)NCCC[C@H]1C(=O)N(C(=O)N2CCN(C(=O)c3ccccc3)CC2)[C@@H]1C(=O)O` came in with a half-inhibitory concentration (IC50) in data set [1] of 5.2 nM. Moreover, the Selectivity ratio is 286 in [2]; 1 in data set [3]; 142 in [5]; over 2000 in data set [6]; 332 in data set [7]. Besides, the results for the half-life in data set [4] and in data set [8] were 234 min and over 2880 min, respectively.
In data set [1], `N=C(N)NCCC[C@H]1C(=O)N(C(=O)c2cccs2)[C@@H]1C(=O)O` came in with an IC50 of 1 nM. Also, the Selectivity ratio is 190 in data set [2]; 3 in data set [3]; 5 in data set [5]; 109 in [6]; 12 in data set [7]. In addition, the half-life in data set [4] was under 6 min; in data set [8] it was 522 min.
As to `CC(C)(C)NC(=O)N1CCN(C(=O)N2C(=O)[C@H](CCCN=C(N)N)[C@H]2C(=O)O)CC1`, the Rlung is on record as 89 % delta in [9] and 421 % delta in data set [11]. Further, the 50% inhibitory concentration (IC50) in data set [1] is 4 nM. The Selectivity ratio in data set [2] is 2620; in [3], 18; in data set [5] it was 135; in data set [6], over 8250; in data set [7] it was 430. Moreover, the values for the Cdyn in [10] and in data set [12] were -69 % delta and -43 % delta, respectively. Also, the half-life in data set [4] was 480 min; in [8], over 2880 min. The Dose in data set [13] came to 225 µg/kg.
For the compound `N=C(N)NCCC[C@H]1C(=O)N(C(=O)NC2CCCCC2)[C@@H]1C(=O)O`, the half-life was 546 min in [4] and over 2880 min in [8].
In [1], `CC(C)(C)OC(=O)N1CCN(C(=O)N2C(=O)[C@H](CCCN=C(N)N)[C@H]2C(=O)N2CCCCC2)CC1` displayed an IC50 of 3 nM. The Selectivity ratio in data set [2] came to 155; in data set [3], 1; in data set [5], 246; in data set [6], 4430; in data set [7], 205. The half-life in data set [4] was 48 min; in data set [8] it was over 2880 min.
Compound `N=C(N)NCCC[C@H]1C(=O)N(C(=O)Nc2ccccc2)[C@@H]1C(=O)O` (stereo in doubt; 8a) [listing 1 of 2 here] came in with an IC50 in data set [1] of 6 nM. Moreover, the half-life was 132 min in [4] and over 2880 min in data set [8].
`CC(C)(C)CC(=O)N1CCN(C(=O)N2C(=O)[C@H](CCCN=C(N)N)[C@H]2C(=O)O)CC1` registered an IC50 in data set [1] of 11 nM. The Selectivity ratio in [2] is over 1000; in data set [3], 1.5; in data set [5], 8; in data set [6], over 1000; in data set [7], 314. Further, the half-life is 390 min in data set [4] and over 2880 min in data set [8].
Compound `COC(=O)N1CCN(C(=O)N2C(=O)[C@H](CCCN=C(N)N)[C@H]2C(=O)O)CC1` had an IC50 in [1] of 9 nM. The Selectivity ratio is 70 in data set [14]; 683 in [2]; 2 in [3]; over 1200 in data set [6]; 210 in data set [7]. Also, the half-life in data set [4] is 336 min; in data set [8], over 2880 min.
For `N=C(N)NCCC[C@H]1C(=O)N(C(=O)Nc2ccccc2)[C@@H]1C(=O)O` (stereo in doubt; 8a) [listing 2 of 2 here], the Selectivity ratio was 1550 in [2]; 1 in data set [3]; 3 in [5]; 117 in data set [6]; 52 in data set [7].
Regarding `N=C(N)NCCC[C@H]1C(=O)N(C(=O)Nc2ccccc2)[C@@H]1C(=O)O` (relative stereo), the half-inhibitory concentration (IC50) in [1] turned out to be 992 nM.
In data set [1], `CC(C)(C)C(=O)N1CCN(C(=O)N2C(=O)[C@H](CCCN=C(N)N)[C@H]2C(=O)O)CC1` showed an IC50 of 7 nM. For the same compound, the Selectivity ratio is over 1500 in data set [2]; 3 in data set [3]; 154 in [5]; over 1500 in [6]; 232 in [7]. The half-life in data set [4] is 150 min; in [8], over 2880 min.
On to `N=C(N)NCCC[C@H]1C(=O)N(C(=O)Nc2ccccc2)[C@@H]1C(=O)O` (stereo in doubt) [listing 2 of 2 here], for which the figures for the Selectivity ratio in [3], in data set [6] and in data set [7] were 0.3, over 6 and over 6, respectively.
